Data taken from ChEMBL document CHEMBL5724801, “EUbOPEN Chemogenomics Library - Multiplex” (2024).
“And” between values parts separate entries of the source, which are not always exact repeats. Equal entries are not always repeated.

Test system: HEK-293T
Assay: Multiplex assay against HEK293T
Format: toxicity, cell-based
Details: human
Method in brief: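 Per cents of healthy-nucleus cells form the tubulin, mitochondrial-mass and membrane-permeability phenotype values. Live cells were stained at seeding with Hoechst33342, BioTracker Green Microtubule Cytoskeleton Dye, MitoTracker Red and Annexin V Alexa Fluor 680. After compound addition they were imaged on a CQ1 microscope at 37°C and 5% CO2, and CellPathfinder machine-learning gating split them into Hoechst high-intensity objects or normal cells, normal cells into healthy, pyknosed or fragmented nuclei, and pyknosed cells into mitotic or apoptotic.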

[1] = 12 h, 10 µM, compound concentration 10 uM
[2] = 24 h, 10 µM, compound concentration 10 uM
[3] = 48 h, 10 µM, compound concentration 10 uM
[4] = 12 h, 1 µM, compound concentration 1 uM
[5] = 24 h, 1 µM, compound concentration 1 uM
[6] = 48 h, 1 µM, compound concentration 1 uM

## CCC(=O)N1CCN(c2ccc(-n3c(=O)ccc4cnc5ccc(-c6cnc7ccccc7c6)cc5c43)cc2C(F)(F)F)CC1 [TORIN1]
[1]
  Population Apoptotic (%): 71% and 51%
  Population Healthy Nuclei (%): 76%
  Population Hoechst High Intensity Objects (%): 7%
  Population Membrane Permeable-Phenotype (%): 0%
  Population Mitochondria Different-Phenotype (%): 78% and 87%
  Population Mitotic Cells (%): 48%
  Population Normal (%): 88% and 92%
  Population Tubulin-Different-Phenotype (%): 37%
  Total Cell Count: 373 and 266
[2]
  Population Apoptotic (%): 44%
  Population Healthy Nuclei (%): 75%
  Population Membrane Permeable-Phenotype (%): 0%
  Population Mitochondria Different-Phenotype (%): 75% and 82%
  Population Mitotic Cells (%): 46% and 55%
  Population Normal (%): 86% and 77%
  Population Tubulin-Different-Phenotype (%): 43% and 33%
  Total Cell Count: 337 and 225
[3]
  Population Apoptotic (%): 56% and 68%
  Population Healthy Nuclei (%): 70% and 56%
  Population Membrane Permeable-Phenotype (%): 0%
  Population Mitochondria Different-Phenotype (%): 77% and 80%
  Population Mitotic Cells (%): 43%
  Population Normal (%): 73% and 38%
  Population Tubulin-Different-Phenotype (%): 47% and 37%
  Total Cell Count: 292 and 235

## CC(C)(C)c1ccc(S(=O)(=O)Nc2ccc(Cl)cc2C(=O)c2cc[n+]([O-])cc2)cc1 [VERCIRNON]
[4]
  Population Apoptotic (%): 32% and 52%
  Population Fragmented Nuclei (%): 10% and 5%
  Population Healthy Nuclei (%): 77% and 84%
  Population Hoechst High Intensity Objects (%): 7%
  Population Membrane Permeable-Phenotype (%): 0%
  Population Mitochondria Different-Phenotype (%): 33% and 51%
  Population Mitotic Cells (%): 68% and 47%
  Population Normal (%): 92%
  Population Pyknosed Nuclei (%): 12% and 10%
  Population Tubulin-Different-Phenotype (%): 21% and 22%
  Total Cell Count: 428 and 424
[1]
  Population Apoptotic (%): 30% and 39%
  Population Fragmented Nuclei (%): 6% and 4%
  Population Healthy Nuclei (%): 83% and 82%
  Population Hoechst High Intensity Objects (%): 6% and 5%
  Population Membrane Permeable-Phenotype (%): 0% and 1%
  Population Mitochondria Different-Phenotype (%): 35% and 51%
  Population Mitotic Cells (%): 69% and 60%
  Population Normal (%): 93% and 94%
  Population Pyknosed Nuclei (%): 10% and 13%
  Population Tubulin-Different-Phenotype (%): 37% and 27%
  Total Cell Count: 451 and 344
[5]
  Population Apoptotic (%): 41% and 28%
  Population Fragmented Nuclei (%): 8%
  Population Healthy Nuclei (%): 81%
  Population Hoechst High Intensity Objects (%): 6% and 5%
  Population Membrane Permeable-Phenotype (%): 0%
  Population Mitochondria Different-Phenotype (%): 21% and 32%
  Population Mitotic Cells (%): 58% and 71%
  Population Normal (%): 93% and 94%
  Population Pyknosed Nuclei (%): 9%
  Population Tubulin-Different-Phenotype (%): 15% and 16%
  Total Cell Count: 522 and 521
[2]
  Population Apoptotic (%): 22% and 28%
  Population Fragmented Nuclei (%): 10% and 7%
  Population Healthy Nuclei (%): 77% and 82%
  Population Hoechst High Intensity Objects (%): 3% and 5%
  Population Membrane Permeable-Phenotype (%): 1% and 0%
  Population Mitochondria Different-Phenotype (%): 15% and 31%
  Population Mitotic Cells (%): 77% and 71%
  Population Normal (%): 96% and 94%
  Population Pyknosed Nuclei (%): 12% and 9%
  Population Tubulin-Different-Phenotype (%): 20% and 23%
  Total Cell Count: 594 and 437
[6]
  Population Apoptotic (%): 28% and 32%
  Population Fragmented Nuclei (%): 16% and 14%
  Population Healthy Nuclei (%): 76% and 81%
  Population Hoechst High Intensity Objects (%): 2%
  Population Membrane Permeable-Phenotype (%): 0% and 2%
  Population Mitochondria Different-Phenotype (%): 16% and 14%
  Population Mitotic Cells (%): 71% and 67%
  Population Normal (%): 97%
  Population Pyknosed Nuclei (%): 7% and 4%
  Population Tubulin-Different-Phenotype (%): 13% and 12%
  Total Cell Count: 834 and 877
[3]
  Population Apoptotic (%): 21% and 25%
  Population Fragmented Nuclei (%): 13% and 12%
  Population Healthy Nuclei (%): 81% and 80%
  Population Hoechst High Intensity Objects (%): 3% and 2%
  Population Membrane Permeable-Phenotype (%): 2% and 1%
  Population Mitochondria Different-Phenotype (%): 12% and 18%
  Population Mitotic Cells (%): 78% and 75%
  Population Normal (%): 96% and 97%
  Population Pyknosed Nuclei (%): 5% and 7%
  Population Tubulin-Different-Phenotype (%): 14% and 15%
  Total Cell Count: 929 and 586
